High-throughput results as filed in PubChem.
TAAR1 antag = human TAAR1 antagonism. Q96RJ0. CHO RD-HGA16 TAAR1, Fluo-8 calcium fluorescence, antagonist. inhibition, % at 3 µM. 1.5% of 360,000 active. AID 624466;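 active = inhibition above a per-plate cutoff, the mean inhibition of test compounds on that plate plus 3 SD, cut at about 49% in these data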
Target sequence (Q96RJ0 whole entry, looked up): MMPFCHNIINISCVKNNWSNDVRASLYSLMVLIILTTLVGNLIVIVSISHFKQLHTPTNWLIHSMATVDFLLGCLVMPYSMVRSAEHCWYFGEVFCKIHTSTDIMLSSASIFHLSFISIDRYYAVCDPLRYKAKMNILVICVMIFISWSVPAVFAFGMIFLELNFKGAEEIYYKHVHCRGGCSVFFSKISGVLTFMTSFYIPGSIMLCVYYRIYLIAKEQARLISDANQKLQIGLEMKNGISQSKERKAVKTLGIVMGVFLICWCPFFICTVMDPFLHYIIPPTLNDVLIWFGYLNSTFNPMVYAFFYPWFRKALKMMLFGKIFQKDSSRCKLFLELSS
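Material: RD-HGA16 CHO cells with stable hTAAR1 and Gα16; Dosing: single nominal final test compound concentration of 3 µM; Schedule: seeding 17-24 h prior, 75-min 37 °C, 30-min RT dye loading; Detection: kinetic Fluo-8 calcium fluorescence measurement; Measure: % inhibition from peak post-agonist over basal fluorescence ratio; Benchmarks: vehicle and agonist controls.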
TAAR1 agonist = human TAAR1 agonism. Q96RJ0. CHO RD-HGA16 TAAR1, Fluo-8 calcium fluorescence; vehicle wells 0%, saturating PEA agonist 100%. activation, % at 3 µM. 0.99% of 360,000 active. AID 624467;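 active = activation above the mean activation of all test compounds in the run plus 3 SD, cut at about 38% in these data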
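test system = CHO RD-HGA16 cells carrying human TAAR1 plus Gα16 | schedule = 17-24 h seeding, 75 min 37 °C dye, 30 min RT | compound dosing = 3 µM single concentration | control set = DMSO and PEA EC100 | replicates = n 1 | signal = Fluo-8 fluorescence, 5 s baseline then 140 s kinetic read | measure = percent activation vs PEA EC100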
OX1R antag-1 = antagonists of human orexin 1 receptor; O43613; inhibition, % at 5 µM; CHO/OX1R cells, Fluo-8 calcium fluorescence, orexin A; 0.43% of 330,000 active;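 active = inhibition above its plate's threshold, mean inhibition of all tested compounds on the plate plus 3 SD, cut at about 37% in these data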
Target sequence (O43613 whole entry, looked up): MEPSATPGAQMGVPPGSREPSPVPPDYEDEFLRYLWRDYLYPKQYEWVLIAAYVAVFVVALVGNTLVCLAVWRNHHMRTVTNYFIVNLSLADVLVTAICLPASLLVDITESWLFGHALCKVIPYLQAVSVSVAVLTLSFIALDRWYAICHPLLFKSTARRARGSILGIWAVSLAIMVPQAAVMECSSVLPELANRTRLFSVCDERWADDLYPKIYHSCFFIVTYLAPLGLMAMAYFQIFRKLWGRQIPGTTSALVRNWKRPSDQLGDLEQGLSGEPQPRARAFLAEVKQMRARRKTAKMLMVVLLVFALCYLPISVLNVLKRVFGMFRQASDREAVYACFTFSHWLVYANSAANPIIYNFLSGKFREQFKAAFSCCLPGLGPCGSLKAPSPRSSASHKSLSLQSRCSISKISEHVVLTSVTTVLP
OX1R antag-2 = blocks the human orexin 1 receptor; OX1R-expressing cells, FRET antagonist read-out; AID 485270; 1.8% of 330,000 active; inhibition, % at 6.6 µM; in the data active = inhibition mostly above about 38%, no sharp cut-off; inactive = mostly below about 40%
GPR7 antag = blocks human GPR7 receptor signaling; P48145; GPR7-expressing cells, fluorescence antagonist assay; inhibition, % at 4.4 µM; 1.1% of 290,000 active; in the data active = inhibition above about 16%, passing the limit was not always enough;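 note: cells stimulated with the agonist NPW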
CHO parental Ca = counter-screen for OX1R antagonists: effect in parental CHO cells; parental CHO-K1, ATP-induced calcium, Fluo-8 fluorescence; 0.63% of 330,000 active; AID 463079; inhibition, % at 5.6 µM;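 active = inhibition above that plate's mean sample inhibition plus 3 SD, cut at about 26% in these data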
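material = parental CHO cells | also added = ATP as calcium-mobilizing challenge | dosing = single point at 5.6 µM | detection = intracellular calcium via Fluo-8 no-wash fluorescent dye | read-out = % inhibition | benchmarks = low control ATP plus DMSO, high control DMSO only | repeats = one well per compound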
OX1R Ca confirm = OX1R (human) antagonism, confirmed. shares compounds with OX1R antag-1. AID 492963. 38% of 1,100 active. CHO/OX1R cells, orexin A calcium Fluo-8 fluorescence. inhibition, % at 5 µM; in the data active = inhibition above about 29%
CHO Ca triplic = counter-screen: parental CHO calcium response change, triplicate; 9.3% of 1,100 active; shares compounds with OX1R antag-1; AID 492965; parental CHO-K1, ATP-induced calcium, Fluo-8 fluorescence; inhibition, % at 5.6 µM;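 active = inhibition above a per-plate limit, the mean inhibition of that plate's test compounds plus 3 SD, cut at about 25% in these data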
Hits are given with their value; 0 = inactive; - = no result shown. The list is not random: actives were taken first. Their share in the collection is about 4.5%.

SMILES | TAAR1 antag | TAAR1 agonist | OX1R antag-1 | OX1R antag-2 | GPR7 antag | CHO parental Ca | OX1R Ca confirm | CHO Ca triplic
O=C1CCCCCC[C@@H](O)[C@H](O)C[C@H](c2ccccc2)O1 | 0 | 0 | - | - | - | - | - | -
O=C(COc1ccc2ccc(=O)oc2c1)Nc1cccc(S(=O)(=O)N2CCCCC2)c1 | 0 | 0 | 0 | 0 | - | 0 | 0 | 0
O=C(O/N=C1\CCS(=O)(=O)c2sccc21)c1c(F)cccc1F | 0 | 0 | 44 | 0 | 0 | 0 | 0 | 0
CCOC(=O)[C@]12CCC=C1N(Cc1ccco1)C(=O)[C@H](CC(=O)N1CCCCC1)C2 | 0 | 0 | - | - | - | - | - | -
O=C(CCNS(=O)(=O)c1cccs1)NC1CCN(Cc2ccccc2)CC1 | 0 | 0 | 0 | 0 | 0 | 0 | - | -
Cc1ccc(C)c(NS(=O)(=O)c2cc(C(=O)NCCSC3CCCCC3)ccc2C)c1 | 0 | 0 | 51 | 0 | 0 | 0 | 0 | 0
O=C(CSc1ncnc2c1cnn2CCc1ccccc1)Nc1cccc(C(F)(F)F)c1 | 60 | 0 | 61 | 0 | 0 | 0 | 0 | 0
CCOc1ccc(S(=O)(=O)n2cnc3cc(C)c(C)cc32)cc1 | 0 | 0 | 60 | 0 | 0 | 0 | 0 | 59
CC(=O)c1c(C)[nH]c(C(=O)CN2CCN(S(=O)(=O)c3ccc(C(C)C)cc3)CC2)c1C | 0 | 0 | 0 | 0 | - | 0 | 0 | 0
O=c1c(/C=C(\O)c2ccccc2)nc2ccccc2n1-c1ccccc1 | 0 | 0 | 61 | 0 | 0 | 0 | 0 | 0
CC(=O)N=c1cccc(NC(C)=O)n1O | 0 | 0 | 86 | 0 | 0 | 0 | 0 | 0
Nc1nnc(SCc2nc3scc(-c4ccccc4)c3c(=O)[nH]2)s1 | 0 | 0 | 0 | 0 | 0 | 0 | 0 | 0
Cc1cccc(C)c1C(O)c1ncc(-c2ccccc2F)[nH]1 (configuration not stated) | 0 | 0 | - | - | - | - | - | -
NC(=O)c1ncn([C@@H]2O[C@H](C(=O)Nc3ccc(Oc4ccccc4)nc3)[C@@H](O)[C@H]2O)n1 | 0 | 0 | - | - | - | - | - | -
CCOC(=O)c1ccc(-n2nc(C)cc2C)cc1 | 0 | 0 | 0 | 0 | 0 | 0 | - | -
O=C(NCCCNC(=O)c1c(Cl)cccc1Cl)c1c(Cl)cccc1Cl | 0 | 0 | 0 | 0 | - | 0 | - | -
Cc1ccccc1NS(=O)(=O)c1cc(C(=O)NCCSC2CCCCC2)ccc1C | 0 | 0 | 60 | 0 | 0 | 0 | 0 | 0
CCCN1C(=O)/C(=C/C=C2\N(CC)c3ccccc3C2(C)C)SC1=S | 0 | 0 | 0 | 0 | 0 | 0 | 55 | 52
O=c1[nH]cc(CCCc2ccccc2)c(=O)[nH]1 | 0 | 0 | - | - | - | - | - | -
O=Nc1c(O)n(Cc2ccccc2)c2ccccc12 | 0 | 0 | 0 | 0 | 0 | 0 | - | -
CCOc1ccc2nc(SCCNS(=O)(=O)c3ccccc3)sc2c1 | 60 | 0 | 50 | 0 | 0 | 0 | 0 | 0
c1ccc(Oc2ccccn2)cc1 | 0 | 0 | - | - | - | - | - | -
Cc1ccc(NC(=O)c2oc3ccc(S(=O)(=O)N4CCOCC4)cc3c2C)c(C)c1 | 0 | 0 | 0 | 0 | 0 | 0 | - | -
Nc1nc2c(ncn2[C@@H]2O[C@H](C(=O)N[C@@H](Cc3ccccc3)C(=O)NCc3ccc4c(c3)OCO4)[C@@H](O)[C@H]2O)c(=O)[nH]1 | 0 | 0 | - | - | - | - | - | -
COc1ccccc1N1CCN(C(=O)c2cc(S(=O)(=O)N3CCCCC3)ccc2C)CC1 | 0 | 0 | 0 | 0 | - | 0 | - | -
SMILES | TAAR1 antag | TAAR1 agonist | OX1R antag-1 | OX1R antag-2 | GPR7 antag | CHO parental Ca | OX1R Ca confirm | CHO Ca triplic
O=C(CCn1c(=S)[nH]c2ccccc2c1=O)NCCSCc1ccccc1 | 0 | 0 | 0 | 0 | 0 | 0 | - | -
COc1ccc(NC(=O)c2ccc(-c3ccc(F)cc3)o2)cc1OC | 0 | 0 | - | - | - | - | - | -
Fc1ccc(N2CCN(c3cnc4ccccc4n3)CC2)cc1 | 0 | 0 | 0 | 0 | 0 | 0 | - | -
COc1ccc(NC(=O)CCNS(=O)(=O)c2cccc3nsnc23)cc1 | 0 | 0 | 0 | 0 | 0 | 0 | - | -
Cc1ccc(C)c(NS(=O)(=O)c2cc(C(=O)Nc3cccc(N(C)S(C)(=O)=O)c3)ccc2C)c1 | 0 | 0 | 65 | 0 | 0 | 0 | 36 | 0
CCc1nc2ccc(C(=O)NCCCn3ccnc3)cn2c1N(C)Cc1cc2ccccc2s1 | 0 | 0 | - | - | - | - | - | -
Cc1ccc(NC(=O)[C@@H](Cc2ccccc2)NC(=O)[C@H]2O[C@@H](n3ccc(=O)[nH]c3=O)[C@H](O)[C@@H]2O)cc1C | 0 | 0 | - | - | - | - | - | -
COc1ccc(N2CCN(C3CC(=O)N(Cc4ccccc4)C3=O)CC2)cc1 (configuration not stated) | 0 | 0 | 0 | 0 | 0 | 0 | - | -
CN(C)c1cccc(NC(=O)C2Cc3c(-c4ccc(Cl)cc4)ccnc3O2)c1 (configuration not stated) | 0 | 0 | - | - | - | - | - | -
COc1ccc(C(=O)NC(=S)N(C)C2CCCCC2)cc1Br | 0 | 0 | 0 | 0 | 0 | 0 | - | -
CCc1c(C)sc(NC(=S)Nc2nc(C)cc(C)n2)c1C(=O)OC | 0 | 0 | 0 | 0 | 0 | 0 | 45 | 0
O=C(O)c1ccccc1C(=O)NCc1cccnc1 | 0 | 0 | 0 | 0 | 0 | 0 | - | -
Brc1cc(Br)c2nc(-c3cccs3)ccc2c1 | 0 | 0 | 0 | 0 | 0 | 0 | - | -
CC(C)=CCC/C(C)=C/CNC(=O)C[C@H]1C[C@H](C(=O)N2CCCCC2)[C@@]2(C)c3[nH]c4cc(CCC(=O)N(C)C)ccc4c3CCN2C1=O | - | - | 49 | 0 | - | 0 | 0 | 0
COc1cccc(OCc2cc(C(=O)N(C)Cc3nc4ccccc4[nH]3)no2)c1 | 0 | 0 | 0 | 0 | 0 | 0 | - | -
N#Cc1ccc(-c2cccnc2)nc1SCC(=O)c1ccccc1 | 0 | 0 | 53 | 0 | 0 | 0 | 0 | 0
CC1=Nc2ccccc2/C1=C\c1nc(-c2ccc(C(F)(F)F)cc2)oc1O | 0 | 0 | 40 | 0 | 0 | 0 | 51 | 54
N#Cc1ccccc1OCC(=O)Nc1cccc(S(=O)(=O)N2CCCCCC2)c1 | 53 | 0 | 0 | 0 | - | 0 | 0 | 0
Cc1occc1-c1nnc(SCC(=O)NC2CC2)n1C(C)C | 0 | 0 | 0 | 0 | 0 | 0 | - | -
CC1(C)C(C=C(Cl)Cl)C1C(=O)N/N=C/c1ccccc1F (configuration not stated) | 0 | 0 | 0 | 0 | 0 | 0 | - | -
CCCCCCCn1c2c(c(=N)c3ccccc31)CCC2 | 0 | 0 | 0 | 0 | 53 | 0 | 0 | 38
CC(=O)c1ccccc1OCC(=O)Nc1cccc(S(=O)(=O)N2CCCC2)c1 | 0 | 0 | 0 | 0 | - | 0 | - | -
O=C(O)C1CCCN(S(=O)(=O)c2ccccc2[N+](=O)[O-])C1 (configuration not stated) | 0 | 0 | 0 | 0 | 0 | 0 | - | -
CC(C)C[C@H]1CN=C(Nc2ccccc2)N1CC1CCCC1 | 0 | 0 | 0 | 0 | 0 | 0 | - | -
